Measurements reported in PubChem BioAssay AID588419 (The Scripps Research Institute Molecular Screening Center, 2011).
Activity calls are given as the source filed them.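 The calls were made as follows: active = IC50 at or below 1000 nM for PAD4 enzyme inhibition; inactive = IC50 above 1000 nM.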

Molecular target: Protein-arginine deiminase type-4 (Homo sapiens) (UniProt Q9UM07)
Assay: recombinant human PAD4 inhibitors – biochemical, BAEE substrate, citrulline absorbance, 0-6 µM range, late-stage follow-up (AID 588419)
Conditions: recombinant PAD4, BAEE citrulline colorimetric absorbance
Method in brief: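 assay system = recombinant PAD4 | buffer or medium = Tris-HCl pH 7.6, CaCl2, DTT | reagent = 10 mM BAEE | compound dosing = Seven-point compound series spanning 0 to 6 µM | incubation = 15 min preincubation plus 15 min reaction, 37 °C | measured by = absorbance at 540 nm | read-out basis = IC50 from citrulline formation, quantified via citrulline standard curve | replication = duplicate dose-response curves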

Sequence of Protein-arginine deiminase type-4 (Homo sapiens) (Q9UM07 whole entry, looked up): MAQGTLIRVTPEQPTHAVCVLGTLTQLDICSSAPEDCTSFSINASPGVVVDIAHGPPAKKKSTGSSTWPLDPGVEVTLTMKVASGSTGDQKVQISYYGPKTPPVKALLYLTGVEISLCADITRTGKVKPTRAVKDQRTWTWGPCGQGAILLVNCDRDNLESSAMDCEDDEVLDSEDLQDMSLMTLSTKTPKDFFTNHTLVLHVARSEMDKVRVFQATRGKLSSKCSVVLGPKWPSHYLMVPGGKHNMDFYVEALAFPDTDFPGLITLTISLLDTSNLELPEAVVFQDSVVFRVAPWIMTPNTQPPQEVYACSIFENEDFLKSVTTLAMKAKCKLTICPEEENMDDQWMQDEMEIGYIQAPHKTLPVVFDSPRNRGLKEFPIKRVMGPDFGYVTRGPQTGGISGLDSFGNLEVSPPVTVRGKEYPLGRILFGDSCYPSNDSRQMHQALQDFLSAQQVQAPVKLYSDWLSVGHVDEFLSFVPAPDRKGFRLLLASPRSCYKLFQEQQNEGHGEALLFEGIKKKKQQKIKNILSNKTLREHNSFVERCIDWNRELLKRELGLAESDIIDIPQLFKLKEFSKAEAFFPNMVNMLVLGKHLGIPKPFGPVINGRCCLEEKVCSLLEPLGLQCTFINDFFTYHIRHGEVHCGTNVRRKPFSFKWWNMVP

IC50: inactive
SMILES: COC1=C(I)C(=O)c2nc(C#N)ccc2C1=O
